This is a sample that favours compounds with a hit; in the whole collection about 2.5% have one here.
MBD2 DNA inh: inhibitors of human MBD2 binding to methylated oligonucleotide; 0.31% of 370,000 active; AID 686964; inhibition, % at 4.4 µM; TR-FRET; Q9UBB5; in the data active means inhibition above about 13%
DNMT1 inh: inhibitors of human DNMT1. DNMT1 molecular beacon, Hinp1I cleavage, fluorescence. inhibition (reported as % activation of signal), % at 10 µM. 0.83% of 360,000 active; in the data active means inhibition above about 50%
Target sequence (P26358 504-1616 limits assumed): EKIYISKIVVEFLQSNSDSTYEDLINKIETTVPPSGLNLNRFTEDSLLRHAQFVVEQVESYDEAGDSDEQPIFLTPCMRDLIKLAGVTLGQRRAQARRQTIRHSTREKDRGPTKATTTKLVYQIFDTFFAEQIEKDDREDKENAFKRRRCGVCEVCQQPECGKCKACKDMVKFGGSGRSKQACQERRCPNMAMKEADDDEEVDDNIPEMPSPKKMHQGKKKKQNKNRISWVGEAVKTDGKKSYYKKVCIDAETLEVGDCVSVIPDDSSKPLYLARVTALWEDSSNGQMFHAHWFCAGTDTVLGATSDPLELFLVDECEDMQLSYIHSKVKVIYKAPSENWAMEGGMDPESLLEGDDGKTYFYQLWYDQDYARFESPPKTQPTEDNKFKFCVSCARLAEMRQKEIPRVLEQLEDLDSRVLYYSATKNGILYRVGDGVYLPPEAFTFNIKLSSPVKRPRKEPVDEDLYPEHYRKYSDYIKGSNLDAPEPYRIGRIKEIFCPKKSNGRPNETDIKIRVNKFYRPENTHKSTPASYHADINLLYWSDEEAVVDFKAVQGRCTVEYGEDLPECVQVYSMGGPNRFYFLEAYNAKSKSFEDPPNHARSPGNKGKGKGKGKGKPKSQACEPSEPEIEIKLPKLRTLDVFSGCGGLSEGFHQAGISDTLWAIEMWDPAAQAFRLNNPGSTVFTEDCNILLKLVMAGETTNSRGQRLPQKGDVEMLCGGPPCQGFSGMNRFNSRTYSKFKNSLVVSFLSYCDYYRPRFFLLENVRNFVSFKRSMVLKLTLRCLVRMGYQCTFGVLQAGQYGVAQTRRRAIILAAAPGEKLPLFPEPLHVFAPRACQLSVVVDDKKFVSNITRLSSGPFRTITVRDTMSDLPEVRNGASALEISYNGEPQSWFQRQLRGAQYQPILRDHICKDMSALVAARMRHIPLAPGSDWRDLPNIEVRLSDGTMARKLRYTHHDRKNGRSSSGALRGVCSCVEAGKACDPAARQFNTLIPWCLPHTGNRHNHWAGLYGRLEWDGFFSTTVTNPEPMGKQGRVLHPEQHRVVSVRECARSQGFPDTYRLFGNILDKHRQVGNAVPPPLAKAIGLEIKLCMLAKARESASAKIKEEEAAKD
NS3 helicase inh: blocks Hepatitis C virus NS3 helicase unwinding | NS3 helicase DNA unwinding, Cy5 molecular beacon fluorescence | inhibition, % at 10.9 µM | 0.56% of 290,000 active;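 active means inhibition above the mean of all tested compounds plus 3 SD, set per campaign, cut at about 35% in these data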
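test system = hepatitis C virus NS3 helicase domain fragment enzyme | reagent = annealed dual-labelled DNA beacon duplex, ATP-started | times = 1 h at 25 °C | detection = Cy5 fluorescence, 0 and 60 min reads | read-out basis = percent inhibition from t60/t0 fluorescence ratio | control set = DMSO and thioflavine S | replication = one well per compound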
UHRF1 binding: blocks human UHRF1 binding to methylated DNA | Q96T88 | UHRF1 binding to methylated oligo, TR-FRET | inhibition, % at 4.4 µM | 0.75% of 370,000 active | AID 687016; in the data active means inhibition above about 21%;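 further: UHRF1 SRA domain binding a hemimethylated CpG hairpin DNA probe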
DSG3 Ab inh: human desmoglein-3 autoantibody binding inhibition; 0.48% of 310,000 active; DSG3-coupled beads, scFv-anti-DSG3-GFP binding, flow cytometry; stronger effect = lower value; P32926; binding (percent of control), % at 10 µM;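 active means binding more than 3 SD below its plate's average and above zero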;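 further: hits lower antibody fragment binding to DSG3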
SUMO1-SIM PPI: SUMO1-SIM interaction modulation. 0.33% of 360,000 active. inhibition, % at 20 µM. SUMO1 binding to a labelled peptide, TR-FRET, 1 h. AID 602429; in the data active means inhibition above about 37%
Numbers stand for hits; - = inactive; . = no result given.

SMILES | MBD2 DNA inh | DNMT1 inh | NS3 helicase inh | UHRF1 binding | DSG3 Ab inh | SUMO1-SIM PPI
O=C(Nc1nccs1)C1CCCN1S(=O)(=O)c1ccc(Cl)cc1 (stereo not given) | - | - | - | 25.4 | - | -
Nc1cnn(Cc2ccc(F)cc2)c1 | - | - | - | - | - | -
Cc1nn(C)c(C)c1CN(Cc1nc(CCC(C)C)no1)C(C)C | - | - | - | - | - | -
COc1cc(/C=C2/C(=O)NN(c3ccc(Cl)cc3)C2=O)ccc1OC(=O)c1ccco1 | - | - | - | - | - | -
Cc1nn(CC(=O)O)c(C)c1N | - | - | - | 30 | - | -
CC1=NN(c2ccc(C(=O)OC(C)C)cc2)C(=O)/C1=C\C=C\c1ccco1 | - | - | - | - | - | -
Cc1ccc2c(c1)N(CCC(=O)NC1CCCCC1)C(=O)CO2 | - | - | - | 21.7 | - | -
O=C1C=C(N(CCO)Cc2ccccc2)c2ccccc2C1=O | . | 77.4 | - | . | - | -
C=CCN(CC=C)S(=O)(=O)c1ncn[nH]1 | - | - | - | - | - | 44
COc1cc(NC2c3ncccc3C(=O)N2Cc2ccco2)cc(OC)c1OC (stereo not given) | - | - | - | - | - | -
O=C(CC1C(=O)NCCN1Cc1c(F)cccc1Cl)NCCC1=CCCCC1 (stereo not given) | - | - | - | - | - | -
CN1CCCN(C(=O)c2ccc(Br)s2)CC1 | - | - | - | - | - | -
CSc1nncc(/C(C)=N\Nc2cccc(C)c2)n1 | - | - | - | - | - | -
Cc1nn(C)c(C)c1NC(=O)c1ccnn1C | - | - | - | - | . | -
COC(=O)[C@@H]1CCCN1Cc1nc(Cc2ccc(OC)c(OC)c2)no1 | - | - | - | 33.0 | - | -
CC(C)(C)c1ccc(OCCCC(=O)NC2=NCCS2)cc1 | - | - | - | - | -19 | -
CC(C)COP(=O)(OCC(C)C)C(Nc1ccccc1)c1ccc(F)cc1 (stereo not given) | - | - | - | - | . | -
O=C(Nc1ccc(-c2nc3ccccc3o2)cc1)c1ccc(N2C(=O)C3C4C=CC(C4)C3C2=O)cc1 (stereo not given) | - | - | - | - | 55 | -
O=[N+]([O-])c1cc(Br)cc(/C=N/n2cnnc2)c1O | - | - | - | 40 | - | -
Cc1cc(=O)[nH]c(SCCOc2cccc(C(F)(F)F)c2)n1 | - | - | - | - | - | -
CN(Cc1cccc(F)c1)C(=O)C1CC(=O)N(c2ccc3c(c2)OCCO3)C1 (stereo not given) | - | - | . | 60 | . | -
Cc1ccc(N(C)c2nc(N)nc(N)c2N=O)cc1 | - | . | . | - | . | .
Cc1cc(C)cc(C(=O)Nc2ccc(N3CCCC3)cc2)c1 | - | - | - | 47 | - | -
CC(=O)Nc1ccc(S(=O)(=O)NCc2csc(C)n2)cc1 | - | - | - | - | - | -
CCCOc1ccc(C(=O)Nc2ccc(S(=O)(=O)Nc3onc(C)c3C)cc2)cc1 | - | - | - | - | - | -
SMILES | MBD2 DNA inh | DNMT1 inh | NS3 helicase inh | UHRF1 binding | DSG3 Ab inh | SUMO1-SIM PPI
Cn1ccc(/C=N/N=C2/NC(=O)CS2)n1 | - | - | - | 37 | - | -
CCN1C(=O)C(O)(CC(=O)C(C)(C)C)c2cc(Br)ccc21 (stereo not given) | - | - | - | - | - | -
O=C(CN1CC[C@@]2(O)CCCC[C@H]2[C@@H]1c1ccc(F)cc1)NCc1ccco1 | - | - | - | - | - | -
CCOc1ccccc1NC(=O)COC(=O)C1CC1 | - | - | - | 23 | - | -
CC1=NOC(=O)/C1=C/c1ccc(-c2ccc(Cl)cc2)o1 | . | - | - | . | - | -
C=CC(=O)Nc1cccc(Oc2ccnc3[nH]ccc23)c1 | . | - | . | . | - | 57
Cn1c(=O)c2ccccc2n2c(CCl)nnc12 | - | - | - | - | 27 | -
O=C(O)c1cc(-c2ccc3c(c2)OCO3)nc2ccc(Br)cc12 | - | - | - | - | 33 | -
O=C1CS/C(=N/N=C/c2ccncc2)N1 | - | - | - | - | 81 | -
Cc1ccc(-c2nc3sc(C#N)c(N)n3c(=O)c2C#N)cc1 | - | - | - | - | 68 | -

Assay outcomes deposited in PubChem BioAssay by several laboratories.
